In ChEMBL document CHEMBL1142406, “2-Heteroarylimino-5-benzylidene-4-thiazolidinones analogues of 2-thiazolylimino-5-benzylidene-4-thiazolidinones with antimicrobial activity: synthesis and structure-activity relationship” (2008):
Converted amounts (≈) assume the structure as drawn. The source made the active and inactive calls. The rule behind the calls is not given here.

How the values were obtained:
Staphylococcus aureus [1] = test: Antimicrobial activity against penicillin-resistant Staphylococcus aureus by broth dilution technique; type: functional
Procedure, shortened: (§1)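 Broth dilution in Mueller Hinton Broth with compounds predissolved in DMSO (at most 1% v/v). Final concentrations ranged from 100 to 0.0015, and the inoculum was 5.10⁴ bacteria/mL. Plates were incubated at 37 °C for 24 h. MIC was taken as the lowest concentration giving complete growth inhibition.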

Bacillus thuringiensis = test: Antimicrobial activity against Bacillus thuringiensis var. kurstaki BGSC 4D1 by broth dilution technique; type: functional; conditions: serovar kurstaki
Procedure, shortened: (§2)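 Broth dilution in Mueller Hinton Broth. Compounds are dissolved in DMSO (never above 1% v/v final) and serially diluted. MIC is the lowest concentration giving complete growth inhibition.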

[2] = test system: Staphylococcus haemolyticus; test: Antimicrobial activity against Staphylococcus haemolyticus by broth dilution technique; type: functional; procedure, shortened: as §2
Enterococcus faecium = test: Antimicrobial activity against Streptococcus faecium by broth dilution technique; type: functional; procedure, shortened: as §2
Escherichia coli = test: Antimicrobial activity against Escherichia coli SPA27 upto 100 ug/ml by broth dilution technique; type: functional, organism-based; procedure, shortened: as §2
Micrococcus luteus = test: Antimicrobial activity against Sarcina lutea by broth dilution technique; type: functional; procedure, shortened: as §2
Candida tropicalis [3] = test: Antimicrobial activity against Candida tropicalis ATCC 1369 upto 100 ug/ml by broth dilution technique; type: functional, organism-based
Procedure, shortened: (§3)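 Fungi are tested by Sabouraud Liquid Medium dilution. Compounds are in DMSO, with DMSO at most 1% v/v final. Inoculum is 1×10³ fungi/mL, incubated 48 h at 30 °C. MIC is the lowest concentration completely inhibiting growth. For MFC, 100 µL of clear mixtures is subcultured into 1 mL fresh medium and read after 48 h at 30 °C.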

Aspergillus niger [4] = test: Antimicrobial activity against Aspergillus niger ATCC 6275 upto 100 ug/ml by broth dilution technique; type: functional, organism-based; procedure, shortened: as §3
Staphylococcus aureus [5] = test: Antimicrobial activity against Staphylococcus aureus ATCC 25923 by broth dilution technique; type: functional; procedure, shortened: as §2
Streptococcus agalactiae = test: Antimicrobial activity against Streptococcus agalactiae by broth dilution technique; type: functional; procedure, shortened: as §2
Haemophilus influenzae = test: Antimicrobial activity against Haemophilus influenzae by broth dilution technique; type: functional
Procedure, shortened: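 Haemophilus Test Medium broth dilution. Compounds in DMSO are added to final dilutions, with DMSO at most 1% v/v. MIC is the lowest concentration completely inhibiting growth.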

[6] = test system: Staphylococcus epidermidis; test: Antimicrobial activity against Staphylococcus epidermidis ATCC 12228 by broth dilution technique
[7] = test system: Staphylococcus epidermidis; test: Antimicrobial activity against penicillin-resistant Staphylococcus epidermidis by broth dilution technique; type: functional; procedure, shortened: as §1
Enterococcus faecalis = test: Antimicrobial activity against Streptococcus faecalis by broth dilution technique; type: functional; procedure, shortened: as §2
Saccharomyces cerevisiae [8] = test: Antimicrobial activity against Saccharomyces cerevisiae ATCC 9763 upto 100 ug/ml by broth dilution technique; type: functional, organism-based; procedure, shortened: as §3
Priestia megaterium = test: Antimicrobial activity against Bacillus megaterium by broth dilution technique; type: functional; procedure, shortened: as §2
Bacillus subtilis = test: Antimicrobial activity against Bacillus subtilis ATCC 6633 by broth dilution technique; type: functional; procedure, shortened: as §2
Streptococcus pyogenes = test: Antimicrobial activity against Streptococcus pyogenes by broth dilution technique; type: functional
Procedure, shortened: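 Tryptose Phosphate Broth dilution. Compounds are dissolved in DMSO, with DMSO at most 1% v/v final. MIC is taken as the lowest concentration with complete growth inhibition.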

Candida tropicalis [9] = test: Antimicrobial activity against Candida tropicalis ATCC 1369 by broth dilution technique; type: functional; procedure, shortened: as §3
Saccharomyces cerevisiae [10] = test: Antimicrobial activity against Saccharomyces cerevisiae ATCC 9763 by broth dilution technique; type: functional; procedure, shortened: as §3
Aspergillus niger [11] = test: Antimicrobial activity against Aspergillus niger ATCC 6275 by broth dilution technique; type: functional; procedure, shortened: as §3

Row | Structure (SMILES) | MIC (Staphylococcus aureus [1]) [µg/mL] | MIC (Bacillus thuringiensis) [µg/mL] | MIC [2] [µg/mL] | MIC (Enterococcus faecium) [µg/mL] | Activity (Escherichia coli) | MIC (Micrococcus luteus) [µg/mL] | Activity (Candida tropicalis [3]) | Activity (Aspergillus niger [4]) | MIC (Staphylococcus aureus [5]) [µg/mL] | MIC (Streptococcus agalactiae) [µg/mL] | MIC (Haemophilus influenzae) [µg/mL] | MIC [6] [µg/mL] | MIC [7] [µg/mL] | MIC (Enterococcus faecalis) [µg/mL] | Activity (Saccharomyces cerevisiae [8]) | MIC (Priestia megaterium) [µg/mL] | MIC (Bacillus subtilis) [µg/mL] | MIC (Streptococcus pyogenes) [µg/mL] | other results
1 | CC1(C)S[C@@H]2[C@H](NC(=O)[C@H](N)c3ccccc3)C(=O)N2[C@H]1C(=O)O [AMPICILLIN] | 25 (≈ 71.5 µM) | 50 (≈ 143 µM) | 0.03 (≈ 0.0859 µM) | 100 (≈ 286 µM) | inactive | 0.0015 (≈ 0.00429 µM) | inactive | inactive | 0.07 (≈ 0.2 µM) | 0.03 (≈ 0.0859 µM) | 0.07 (≈ 0.2 µM) | 3 (≈ 8.59 µM) | 25 (≈ 71.5 µM) | 0.7 (≈ 2 µM) | inactive | 0.07 (≈ 0.2 µM) | 0.007 (≈ 0.02 µM) | 0.007 (≈ 0.02 µM) | 
2 | O=C1N/C(=N\c2nc3ccccc3s2)S/C1=C\c1cccc(Cl)c1 | 25 (≈ 67.2 µM) | 6 (≈ 16.1 µM) | > 100 | > 100 | inactive | 12 (≈ 32.3 µM) | inactive | inactive | 25 (≈ 67.2 µM) | > 100 | > 100 | 6 (≈ 16.1 µM) | 12 (≈ 32.3 µM) | > 100 | inactive | 12 (≈ 32.3 µM) | 12 (≈ 32.3 µM) | > 100 | 
3 | O=C1N/C(=N/c2nsc3ccccc23)S/C1=C\c1cccc([N+](=O)[O-])c1 | > 100 | 1.5 (≈ 3.92 µM) | > 100 | > 100 | inactive | > 100 | inactive | inactive | > 100 | > 100 | 3 (≈ 7.84 µM) | > 100 | > 100 | > 100 | inactive | 0.7 (≈ 1.83 µM) | > 100 | > 100 | 
4 | O=C1N/C(=N\c2nccs2)S/C1=C\c1ccc([N+](=O)[O-])cc1 | 1.5 (≈ 4.51 µM) | 1.5 (≈ 4.51 µM) | 6 (≈ 18.1 µM) | > 100 | inactive | 3 (≈ 9.03 µM) | inactive | inactive | 3 (≈ 9.03 µM) | 1.5 (≈ 4.51 µM) | 0.3 (≈ 0.903 µM) | 6 (≈ 18.1 µM) | 6 (≈ 18.1 µM) | > 100 | inactive | 0.7 (≈ 2.11 µM) | 1.5 (≈ 4.51 µM) | > 100 | 
5 | O=C1N/C(=N\c2nc3ccccc3s2)S/C1=C\c1ccc(Cl)cc1 | > 100 | 6 (≈ 16.1 µM) | 100 (≈ 269 µM) | > 100 | inactive | 12 (≈ 32.3 µM) | inactive | inactive | > 100 | > 100 | > 100 | 12 (≈ 32.3 µM) | 12 (≈ 32.3 µM) | 100 (≈ 269 µM) | inactive | 12 (≈ 32.3 µM) | 12 (≈ 32.3 µM) | > 100 | 
6 | O=C1CS/C(=N\c2nsc3ccccc23)N1 | > 100 | > 100 | > 100 | > 100 | inactive | > 100 | inactive | inactive | > 100 | > 100 | 3 (≈ 12 µM) | > 100 | > 100 | > 100 | inactive | 100 (≈ 401 µM) | 50 (≈ 201 µM) | > 100 | 
7 | O=C1CS/C(=N/c2nc3ccccc3s2)N1 | 25 (≈ 100 µM) | 25 (≈ 100 µM) | 50 (≈ 201 µM) | > 100 |  | 50 (≈ 201 µM) |  |  | 25 (≈ 100 µM) | > 100 | 0.7 (≈ 2.81 µM) | 100 (≈ 401 µM) | 100 (≈ 401 µM) | > 100 |  | 25 (≈ 100 µM) | 12 (≈ 48.1 µM) | > 100 | MIC (Candida tropicalis [9]): 50 µg/mL (≈ 201 µM); MIC (Saccharomyces cerevisiae [10]): 50 µg/mL (≈ 201 µM); MIC (Aspergillus niger [11]): 25 µg/mL (≈ 100 µM)
8 | O=C1N/C(=N\c2nccs2)S/C1=C\c1ccccc1 | 25 (≈ 87 µM) | 3 (≈ 10.4 µM) | 6 (≈ 20.9 µM) | 25 (≈ 87 µM) | inactive | 3 (≈ 10.4 µM) | inactive | inactive | 3 (≈ 10.4 µM) | 3 (≈ 10.4 µM) | 0.7 (≈ 2.44 µM) | 6 (≈ 20.9 µM) | 50 (≈ 174 µM) | 25 (≈ 87 µM) | inactive | 0.7 (≈ 2.44 µM) | 0.7 (≈ 2.44 µM) | > 100 | 
9 | O=C1N/C(=N/c2nsc3ccccc23)S/C1=C\c1ccccc1[N+](=O)[O-] | 50 (≈ 131 µM) | 3 (≈ 7.84 µM) | > 100 | > 100 | inactive | > 100 | inactive | inactive | 3 (≈ 7.84 µM) | > 100 | 1.5 (≈ 3.92 µM) | > 100 | > 100 | 100 (≈ 261 µM) | inactive | > 100 | > 100 | > 100 | 
10 | O=C1N/C(=N\c2nccs2)S/C1=C\c1cccc(Cl)c1 | 0.7 (≈ 2.18 µM) | 1.5 (≈ 4.66 µM) | 3 (≈ 9.32 µM) | 3 (≈ 9.32 µM) | inactive | 1.5 (≈ 4.66 µM) | inactive | inactive | 1.5 (≈ 4.66 µM) | 1.5 (≈ 4.66 µM) | 0.3 (≈ 0.932 µM) | 1.5 (≈ 4.66 µM) | 1.5 (≈ 4.66 µM) | 50 (≈ 155 µM) | inactive | 0.15 (≈ 0.466 µM) | 0.3 (≈ 0.932 µM) | 12 (≈ 37.3 µM) | 
